Measured values published in ChEMBL document CHEMBL3046106, “Synthesis and herbicidal activity of diphenyl ether derivatives containing unsaturated carboxylates” (J Agric Food Chem, 2011).

Assays:
Echinochloa crus-galli [1] = test: Herbicidal activity against Echinochloa crus-galli (barnyard grass) at 200 g/hm2 postemergent application after 2 weeks; format: functional
How it was run: (§1)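 Seedlings grown 14 days in the greenhouse; plants uniform in size and stage were chosen. Test compound in acetone sprayed post-emergence at a carrier volume equivalent to 187 L/ha. Plants returned to the greenhouse and watered; untreated plants served as control. Each species scored visually two weeks after application on a 0–100 scale (0 no activity, 100 total control).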

Triticum aestivum [2] = test: Toxicity against Triticum aestivum (wheat) at 400 g/hm2 postemergent application after 2 weeks; format: organism-based; conditions: in vivo, other, 336 h
How it was run: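 Greenhouse post-emergence test: plants grown 14 days, then chosen for uniform size and stage. Compound dissolved in acetone and sprayed at a carrier volume equivalent to 187 L per hectare, over […]. Untreated plants served as control. Plants were rated two weeks after application on a 0–100 scale (0 no activity, 100 total control).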

Amaranthus retroflexus [3] = test: Herbicidal activity against Amaranthus retroflexus at 400 g/hm2 postemergent application after 2 weeks; format: functional; how it was run: as §1
Glycine max [4] = test: Toxicity against Glycine max (soybean) at 100 g/hm2 postemergent application after 2 weeks; format: organism-based; conditions: in vivo, other, 336 h; how it was run: as §1
Digitaria sanguinalis [5] = test: Herbicidal activity against Digitaria sanguinalis (hairy crabgrass) at 100 g/hm2 postemergent application after 2 weeks; format: functional; how it was run: as §1
Digitaria sanguinalis [6] = test: Herbicidal activity against Digitaria sanguinalis (hairy crabgrass) at 40 g/hm2 postemergent application after 2 weeks; format: functional; how it was run: as §1
Abutilon theophrasti [7] = test: Herbicidal activity against Abutilon theophrasti (velvetleaf) at 40 g/hm2 postemergent application after 2 weeks; format: functional; how it was run: as §1
Digitaria sanguinalis [8] = test: Herbicidal activity against Digitaria sanguinalis (hairy crabgrass) at 1000 g/hm2 postemergent application after 2 weeks; format: functional; how it was run: as §1
Portulaca oleracea [9] = test: Herbicidal activity against Portulaca oleracea at 400 g/hm2 postemergent application after 2 weeks; format: functional; how it was run: as §1
Glycine max [10] = test: Toxicity against Glycine max (soybean) at postemergent application after 2 weeks; format: organism-based; conditions: in vivo, other, 336 h; how it was run: as §1
Glycine max [11] = test: Toxicity against Glycine max (soybean) at 400 g/hm2 postemergent application after 2 weeks; format: organism-based; conditions: in vivo, other, 336 h; how it was run: as §1
Echinochloa crus-galli [12] = test: Herbicidal activity against Echinochloa crus-galli (barnyard grass) at 100 g/hm2 postemergent application after 2 weeks; format: functional; how it was run: as §1
Abutilon theophrasti [13] = test: Herbicidal activity against Abutilon theophrasti (velvetleaf) at 200 g/hm2 postemergent application after 2 weeks; format: functional; how it was run: as §1
Abutilon theophrasti [14] = test: Herbicidal activity against Abutilon theophrasti (velvetleaf) at postemergent application after 2 weeks; format: functional; how it was run: as §1
Triticum aestivum [15] = test: Toxicity against Triticum aestivum (wheat) at 100 g/hm2 postemergent application after 2 weeks; format: organism-based; conditions: in vivo, other, 336 h; how it was run: as §1
Echinochloa crus-galli [16] = test: Herbicidal activity against Echinochloa crus-galli (barnyard grass) at 400 g/hm2 postemergent application after 2 weeks; format: functional; how it was run: as §1
Echinochloa crus-galli [17] = test: Herbicidal activity against Echinochloa crus-galli (barnyard grass) at 40 g/hm2 postemergent application after 2 weeks; format: functional; how it was run: as §1
Abutilon theophrasti [18] = test: Herbicidal activity against Abutilon theophrasti (velvetleaf) at 400 g/hm2 postemergent application after 2 weeks; format: functional; how it was run: as §1
Setaria glauca (foxtail) [19] = test: Herbicidal activity against Setaria glauca at 400 g/hm2 postemergent application after 2 weeks
Commelina communis [20] = test: Herbicidal activity against Commelina communis (Asiatic dayflower) at 400 g/hm2 post-emergent application after 2 weeks; format: functional; how it was run: as §1
Abutilon theophrasti [21] = test: Herbicidal activity against Abutilon theophrasti (velvetleaf) at 100 g/hm2 postemergent application after 2 weeks; format: functional; how it was run: as §1
Digitaria sanguinalis [22] = test: Herbicidal activity against Digitaria sanguinalis (hairy crabgrass) at 200 g/hm2 postemergent application after 2 weeks; format: functional; how it was run: as §1
Echinochloa crus-galli [23] = test: Herbicidal activity against Echinochloa crus-galli (barnyard grass) at 1000 g/hm2 postemergent application after 2 weeks; format: functional; how it was run: as §1
Commelina communis [24] = test: Herbicidal activity against Commelina communis (Asiatic dayflower) at 100 g/hm2 post-emergent application after 2 weeks; format: functional; how it was run: as §1
Xanthium strumarium [25] = test: Herbicidal activity against Xanthium strumarium (cocklebur) at 100 g/hm2 postemergent application after 2 weeks; format: functional; how it was run: as §1
Digitaria sanguinalis [26] = test: Herbicidal activity against Digitaria sanguinalis (hairy crabgrass) at 400 g/hm2 postemergent application after 2 weeks; format: functional; how it was run: as §1
[27] = Crop selectivity index, ratio of LD10 for soybean to LD90 for velvetleaf
Xanthium strumarium [28] = test: Herbicidal activity against Xanthium strumarium (cocklebur) at 400 g/hm2 postemergent application after 2 weeks; format: functional; how it was run: as §1
Abutilon theophrasti [29] = test: Herbicidal activity against Abutilon theophrasti (velvetleaf) at 1000 g/hm2 postemergent application after 2 weeks; format: functional; how it was run: as §1
Xanthium strumarium [30] = test: Herbicidal activity against Xanthium strumarium (cocklebur) at 25 g/hm2 postemergent application after 2 weeks; format: functional; how it was run: as §1
Abutilon theophrasti [31] = test: Herbicidal activity against Abutilon theophrasti (velvetleaf) at 480 g/hm2 postemergent application after 2 weeks; format: functional; how it was run: as §1
Digitaria sanguinalis [32] = test: Herbicidal activity against Digitaria sanguinalis (hairy crabgrass) at 120 g/hm2 postemergent application after 2 weeks; format: functional; how it was run: as §1
Portulaca oleracea [33] = test: Herbicidal activity against Portulaca oleracea at 40 g/hm2 postemergent application after 2 weeks; format: functional; how it was run: as §1
Echinochloa crus-galli [34] = test: Herbicidal activity against Echinochloa crus-galli (barnyard grass) at 25 g/hm2 postemergent application after 2 weeks; format: functional; how it was run: as §1
Digitaria sanguinalis [35] = test: Herbicidal activity against Digitaria sanguinalis (hairy crabgrass) at 30 g/hm2 postemergent application after 2 weeks; format: functional; how it was run: as §1
Abutilon theophrasti [36] = test: Herbicidal activity against Abutilon theophrasti (velvetleaf) at 25 g/hm2 postemergent application after 2 weeks; format: functional; how it was run: as §1
Commelina communis [37] = test: Herbicidal activity against Commelina communis (Asiatic dayflower) at 25 g/hm2 post-emergent application after 2 weeks; format: functional; how it was run: as §1
Amaranthus retroflexus [38] = test: Herbicidal activity against Amaranthus retroflexus at 40 g/hm2 postemergent application after 2 weeks; format: functional; how it was run: as §1
Glycine max [39] = test: Toxicity against Glycine max (soybean) at 25 g/hm2 postemergent application after 2 weeks; format: organism-based; conditions: in vivo, other, 336 h
Triticum aestivum [40] = test: Toxicity against Triticum aestivum (wheat) at 25 g/hm2 postemergent application after 2 weeks; format: organism-based; conditions: in vivo, other, 336 h
Setaria glauca (foxtail) [41] = test: Herbicidal activity against Setaria glauca at 40 g/hm2 postemergent application after 2 weeks
Echinochloa crus-galli [42] = test: Herbicidal activity against Echinochloa crus-galli (barnyard grass) at 480 g/hm2 postemergent application after 2 weeks; format: functional; how it was run: as §1
Abutilon theophrasti [43] = test: Herbicidal activity against Abutilon theophrasti (velvetleaf) at 120 g/hm2 postemergent application after 2 weeks; format: functional; how it was run: as §1
Abutilon theophrasti [44] = test: Herbicidal activity against Abutilon theophrasti (velvetleaf) at 30 g/hm2 postemergent application after 2 weeks; format: functional; how it was run: as §1
Digitaria sanguinalis [45] = test: Herbicidal activity against Digitaria sanguinalis (hairy crabgrass) at 25 g/hm2 postemergent application after 2 weeks; format: functional; how it was run: as §1
Commelina communis [46] = test: Herbicidal activity against Commelina communis (Asiatic dayflower) at 40 g/hm2 post-emergent application after 2 weeks; format: functional; how it was run: as §1
Xanthium strumarium [47] = test: Herbicidal activity against Xanthium strumarium (cocklebur) at 40 g/hm2 postemergent application after 2 weeks; format: functional; how it was run: as §1
Digitaria sanguinalis [48] = test: Herbicidal activity against Digitaria sanguinalis (hairy crabgrass) at 480 g/hm2 postemergent application after 2 weeks; format: functional; how it was run: as §1
Echinochloa crus-galli [49] = test: Herbicidal activity against Echinochloa crus-galli (barnyard grass) at 30 g/hm2 postemergent application after 2 weeks; format: functional; how it was run: as §1
Echinochloa crus-galli [50] = test: Herbicidal activity against Echinochloa crus-galli (barnyard grass) at 120 g/hm2 postemergent application after 2 weeks; format: functional; how it was run: as §1
Digitaria sanguinalis [51] = test: Herbicidal activity against Digitaria sanguinalis (hairy crabgrass) at 2000 g/hm2 postemergent application after 2 weeks; format: functional; how it was run: as §1
Echinochloa crus-galli [52] = test: Herbicidal activity against Echinochloa crus-galli (barnyard grass) at 2000 g/hm2 postemergent application after 2 weeks; format: functional; how it was run: as §1
Abutilon theophrasti [53] = test: Herbicidal activity against Abutilon theophrasti (velvetleaf) at 2000 g/hm2 postemergent application after 2 weeks; format: functional; how it was run: as §1

## O=C(O)c1cc(Oc2ccc(C(F)(F)F)cc2Cl)ccc1[N+](=O)[O-] [ACIFLUORFEN]
Echinochloa crus-galli [1]
  Activity: 50%
Triticum aestivum [2]
  Activity: 15%
Amaranthus retroflexus [3]
  Activity: 95%
Glycine max [4]
  Activity: 5%
Digitaria sanguinalis [5]
  Activity: 10%
Digitaria sanguinalis [6]
  Activity: 0%
Abutilon theophrasti [7]
  Activity: 50%
Digitaria sanguinalis [8]
  Activity: 10%
Portulaca oleracea [9]
  Activity: 95%
Glycine max [10]
  LD10: 461.8 g/hm2
Glycine max [11]
  Activity: 10%
Echinochloa crus-galli [12]
  Activity: 25%
Abutilon theophrasti [13]
  Activity: 95%
Abutilon theophrasti [14]
  LD90: 137.4 g/hm2
Triticum aestivum [15]
  Activity: 0%
Echinochloa crus-galli [16]
  Activity: <70%
Echinochloa crus-galli [17]
  Activity: 20%
Abutilon theophrasti [18]
  Activity: 70%
Setaria glauca (foxtail) [19]
  Activity: <70%
Commelina communis [20]
  Activity: <70%
Abutilon theophrasti [21]
  Activity: 85%
Digitaria sanguinalis [22]
  Activity: 0%
Echinochloa crus-galli [23]
  Activity: 90%
Commelina communis [24]
  Activity: 60%
Xanthium strumarium [25]
  Activity: 80%
Digitaria sanguinalis [26]
  Activity: 70%
[27]
  Selectivity Index: 3.4
Xanthium strumarium [28]
  Activity: <70%
Abutilon theophrasti [29]
  Activity: 100%

## CCOC(=O)/C=C/COC(=O)c1cc(Oc2ccc(C(F)(F)F)cc2Cl)ccc1[N+](=O)[O-]
Xanthium strumarium [30]
  Activity: 40%
Abutilon theophrasti [31]
  Activity: 100%
Glycine max [4]
  Activity: 10%
Digitaria sanguinalis [5]
  Activity: 60%
Digitaria sanguinalis [32]
  Activity: 80%
Digitaria sanguinalis [6]
  Activity: 70%
Abutilon theophrasti [7]
  Activity: 95%
Portulaca oleracea [33]
  Activity: 95%
Glycine max [10]
  LD10: 63 g/hm2
Echinochloa crus-galli [34]
  Activity: 0%
Digitaria sanguinalis [35]
  Activity: 60%
Abutilon theophrasti [36]
  Activity: 65%
Commelina communis [37]
  Activity: 35%
Amaranthus retroflexus [38]
  Activity: 95%
Echinochloa crus-galli [12]
  Activity: 55%
Abutilon theophrasti [14]
  LD90: 19.4 g/hm2
Glycine max [39]
  Activity: 5%
Triticum aestivum [15]
  Activity: 25%
Triticum aestivum [40]
  Activity: 10%
Echinochloa crus-galli [17]
  Activity: <70%
Setaria glauca (foxtail) [41]
  Activity: <70%
Echinochloa crus-galli [42]
  Activity: 70%
Abutilon theophrasti [21]
  Activity: 100%
Commelina communis [24]
  Activity: 95%
Xanthium strumarium [25]
  Activity: 98%
Abutilon theophrasti [43]
  Activity: 99%
Abutilon theophrasti [44]
  Activity: 95%
[27]
  Selectivity Index: 3.2
Digitaria sanguinalis [45]
  Activity: 5%
Commelina communis [46]
  Activity: <70%
Xanthium strumarium [47]
  Activity: 70%
Digitaria sanguinalis [48]
  Activity: 90%
Echinochloa crus-galli [49]
  Activity: 40%
Echinochloa crus-galli [50]
  Activity: 50%

## C=CCOC(=O)/C=C/COC(=O)c1cc(Oc2ccc(C(F)(F)F)cc2Cl)ccc1[N+](=O)[O-]
Digitaria sanguinalis [8]
  Activity: 25%
Digitaria sanguinalis [51]
  Activity: 55%
Echinochloa crus-galli [52]
  Activity: 60%
Echinochloa crus-galli [23]
  Activity: 30%
Abutilon theophrasti [53]
  Activity: 100%
Abutilon theophrasti [29]
  Activity: 80%
